Reference: PubChem BioAssay
A number with no mark means an inactive call. Calls of active or inactive are those of the source.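 Rule for the calls, unless noted: active = viability at or under a set limit in both replicates, limit being median viability minus 3 SD (cut at about 48% in these data, passing the limit was not always enough); inconclusive = at or under the limit in just one replicate; inactive = at or above the limit in both replicates.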

Assay: HUVEC growth inhibition – cell-based, human, primary screen (AID 575;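 active = viability at or below 30% in both replicate assays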;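 note: 100% = median of untreated cell wells with 0.1% DMSO on each plate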)
Conditions: HUVEC proliferation, CellTiter-Glo luminescence, 72 h; at 10 µM; active compounds read low
How it was run: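 material = primary HUVEC, no more than 12 passages | input = 1250 cells per well | controls = vehicle and MePR control wells | measured by = CTG luminescence | times = 72 h compound incubation | format = collagen-coated 384-well format | read-out = % viability vs DMSO wells | doses = single 10 µM dose, 0.1% DMSO, from 5x medium stock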
In the case of `Cc1ccccc1Cn1ccc(NC(=O)c2onc(C)c2Cl)n1`, the viability is reported as 93.6%.
Work on `CN(CCCNC(=O)c1cn(C)c2ccc(S(=O)(=O)N(C)C)cc2c1=O)c1ccccc1` yielded a viability of 98.3%.
`NC(=O)CN1C(=O)C(O)(CC(=O)c2ccccc2O)c2ccccc21` (centres undefined) gave a viability of 92.1%.
Work on `CC(C)CCN(C)C1CCN(S(=O)(=O)c2ccc(F)cc2)CC1` yielded a viability of 107%.
With `COc1ccc(C(C)N2CC34C=CC(O3)C(C(=O)OCC(C)C)C4C2=O)cc1` (centres undefined) the viability was 97.2%.
In the case of `COc1ccc(Cl)cc1S(=O)(=O)N1CCN(c2ccc(F)cc2)CC1`, the viability is reported as 90.1%.
Work on `Cc1sc2nc(SCC(=O)NCCO)n(C)c(=O)c2c1C` yielded a viability of 104%.
In the case of `CC(=O)NCCc1nc2ccccc2[nH]1`, the viability is reported as 91.9%.
Compound `CCN1C(=O)c2cccc3c(NC(=O)c4ccc(S(=O)(=O)N(C)C)cc4)ccc1c23` has a viability of 53.6%.
For `Cc1nc2ccccc2c2oc(C(=O)N3CCN(C(=O)c4ccco4)CC3)cc12`, the viability was 87.4%.
`c1ccc(Cn2nnc3c(N4CCCCCC4)ncnc32)cc1` showed a viability of 57.5%.
`COC(=O)c1cn(C(=O)c2ccc(Br)o2)c2ccccc12` gave a viability of 95.9%.
For `CS(=O)(=O)Nc1ccccc1C(=O)O`, the viability was 91.5%.
For `Cn1cccc1Cc1nnc(SCC(=O)NCC2CCCO2)n1-c1ccc(F)cc1` (centres undefined), the viability was 106%.
`Cc1ccc(Cn2c(=O)c3ccccc3n3c(CCC(=O)O)nnc23)cc1` gave a viability of 92.5%.
`COc1ccc(OCCSc2nc3ccccc3n2CC(=O)O)cc1` gave a viability of 85.4%.
Work on `CCCCSc1nc2c(cnn2-c2ccc(F)cc2)c(=O)[nH]1` yielded a viability of 96.2%.
For `CCOc1ccc(NC(=O)C(C)Sc2nnc(C)n2C)cc1` (centres undefined), the viability was 97.6%.
With `CCOc1ccc2[nH]c(C)cc(=O)c2c1` the viability was 94.8%.
`Cc1nc2ccccc2c2oc(C(=O)N3CCC(N4CCCCC4)CC3)cc12` showed a viability of 75.7%.
`O=C(O)c1ccc2c(c1)C(=O)N(c1ccc(Cl)cn1)C2=O` gave a viability of 105%.
With `COc1cccc(-c2nc(CS(=O)(=O)CC(=O)NCc3ccc(Cl)cc3)c(C)o2)c1` the viability was 42.8%.
`COc1ccc(C(NC(=O)c2ccco2)c2ccc(OC)c(OC)c2)cc1` (centres undefined) gave a viability of 89.2%.
`CCOC(=O)N1CCC(NC(=O)CN2C(=O)CCSc3ccccc32)CC1` showed a viability of 87.5%.

Assay: growth inhibitors of H69AR lung tumor, primary screen, human, duplicate replicates (AID 580);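 note: 100% = mean luminescence of untreated wells and 0% = no signal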
Conditions: H69AR lung tumor cells viability, ATP luminescence, 72 h; at 10 µM; active compounds read low
For `CCCCN=CC1=C(O)C(C(=O)OC)C(C)(C)CC1=O` (centres undefined), the viability was 91.4%.
With `Cc1ccc(C)c(C(=O)CC2(O)C(=O)N(C)c3ccccc32)c1` (centres undefined) the viability was 92.2%.
For `CC(=O)C1=C(C)Nc2ncnn2C1c1cccc(OCc2ccccc2)c1` (centres undefined), the viability was 88.6%.
`Cc1ccc(C(=O)CC2(O)C(=O)N(C)c3ccc(Br)cc32)c(C)c1` (centres undefined) showed a viability of 75%.
In the case of `Fc1cccc(Nc2ncnc3c2cnn3-c2ccccc2)c1`, the viability is reported as 37.9% (active).
In the case of `COc1ccc(NC(=O)NCCN2C(=O)C3C4C=CC(C4)C3C2=O)cc1` (centres undefined), the viability is reported as 101%.
With `Cc1ccc(C)c(NC(=O)CSc2nnc(-c3ccccc3)o2)c1` the viability was 89.6%.
Compound `O=C(NCCCN1CCOCC1)c1cc(-c2ccc(O)cc2)on1` has a viability of 94.8%.
`CCOC(=O)c1ccc(NC(=O)Cn2cc3c(n2)CCC(C)C3)cc1` (centres undefined) showed a viability of 91.9%.
For `N#C/C(C(=O)N1CCOCC1)=C1/SC=C(c2ccccc2)N1c1ccccc1`, the viability was 96.1%.
For `COc1ccc(C(=O)c2coc3ccc(O)c(CN4CCCCC4)c23)cc1`, the viability was 75.5%.
`CCn1c(C(=O)N2CCC(C(=O)N3CCN(c4ccccn4)CC3)CC2)cc2sccc21` showed a viability of 87.1%.
`CCOC(=O)N1CCN(Cc2nc3c(c(=O)n(C)c(=O)n3C)n2Cc2ccccc2)CC1` gave a viability of 89.1%.
For `CN1CCN(C(=O)c2ccc(CS(=O)(=O)c3c(Cl)cccc3Cl)o2)CC1`, the viability was 94.3%.
For `CN(C)CCCN1C(=O)c2oc3ccc(Cl)cc3c(=O)c2C1c1cccnc1` (centres undefined), the viability was 83%.
For `O=C(CSc1nnc2ccccn12)c1ccccc1`, the viability was 94.5%.
For `Cc1ccccc1Cn1ccc(NC(=O)c2onc(C)c2Cl)n1`, the viability was 100%.
With `CN(CCCNC(=O)c1cn(C)c2ccc(S(=O)(=O)N(C)C)cc2c1=O)c1ccccc1` the viability was 87.7%.
`NC(=O)CN1C(=O)C(O)(CC(=O)c2ccccc2O)c2ccccc21` (centres undefined) gave a viability of 91.8%.
`CC(C)CCN(C)C1CCN(S(=O)(=O)c2ccc(F)cc2)CC1` showed a viability of 81%.
With `COc1ccc(C(C)N2CC34C=CC(O3)C(C(=O)OCC(C)C)C4C2=O)cc1` (centres undefined) the viability was 85.1%.
`COc1ccc(Cl)cc1S(=O)(=O)N1CCN(c2ccc(F)cc2)CC1` gave a viability of 75.8%.
With `Cc1sc2nc(SCC(=O)NCCO)n(C)c(=O)c2c1C` the viability was 88%.
`CC(=O)NCCc1nc2ccccc2[nH]1` gave a viability of 93.7%.
Work on `CCN1C(=O)c2cccc3c(NC(=O)c4ccc(S(=O)(=O)N(C)C)cc4)ccc1c23` yielded a viability of 65.9%.
With `Cc1nc2ccccc2c2oc(C(=O)N3CCN(C(=O)c4ccco4)CC3)cc12` the viability was 83.1%.
In the case of `c1ccc(Cn2nnc3c(N4CCCCCC4)ncnc32)cc1`, the viability is reported as 69.9%.
`COC(=O)c1cn(C(=O)c2ccc(Br)o2)c2ccccc12` gave a viability of 88.3%.
For `CS(=O)(=O)Nc1ccccc1C(=O)O`, the viability was 98.8%.
Compound `Cn1cccc1Cc1nnc(SCC(=O)NCC2CCCO2)n1-c1ccc(F)cc1` (centres undefined) has a viability of 91%.
`Cc1ccc(Cn2c(=O)c3ccccc3n3c(CCC(=O)O)nnc23)cc1` showed a viability of 98.9%.
Work on `COc1ccc(OCCSc2nc3ccccc3n2CC(=O)O)cc1` yielded a viability of 97.8%.
For `CCCCSc1nc2c(cnn2-c2ccc(F)cc2)c(=O)[nH]1`, the viability was 74%.
Compound `CCOc1ccc(NC(=O)C(C)Sc2nnc(C)n2C)cc1` (centres undefined) has a viability of 98.8%.
`CCOc1ccc2[nH]c(C)cc(=O)c2c1` gave a viability of 108%.
`Cc1nc2ccccc2c2oc(C(=O)N3CCC(N4CCCCC4)CC3)cc12` showed a viability of 87.4%.
Work on `O=C(O)c1ccc2c(c1)C(=O)N(c1ccc(Cl)cn1)C2=O` yielded a viability of 87.2%.
Work on `COc1cccc(-c2nc(CS(=O)(=O)CC(=O)NCc3ccc(Cl)cc3)c(C)o2)c1` yielded a viability of 87.9%.
`COc1ccc(C(NC(=O)c2ccco2)c2ccc(OC)c(OC)c2)cc1` (centres undefined) gave a viability of 96.2%.
Compound `CCOC(=O)N1CCC(NC(=O)CN2C(=O)CCSc3ccccc32)CC1` has a viability of 93.1%.
